Laboratory results reported in ChEMBL document CHEMBL1933006, “Mechanistic analysis of muraymycin analogues: a guide to the design of MraY inhibitors” (J Med Chem, 2011).
Converted amounts (≈) assume the structure as drawn.

How the values were obtained:
Assay type in all cases: functional
Staphylococcus aureus [1] = experiment: Antibacterial activity against methicillin-sensitive […] Staphylococcus aureus ATCC 29213 after 20 hrs by broth microdilution method; conditions: ATCC 29213, 20 h
Method in brief: (§1)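 NCCLS broth microdilution in cation-adjusted Mueller–Hinton broth. Serial 2-fold compound dilutions were inoculated with 5 × 10⁴ CFU per 0.1 mL and incubated at 35 °C for 20 h before scoring the MIC.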

Enterococcus faecalis [2] = experiment: Antibacterial activity against Enterococcus faecalis ATCC 29212 after 20 hrs by broth microdilution method; conditions: ATCC 29212, 20 h; method in brief: as §1
Staphylococcus aureus [3] = experiment: Antibacterial activity against methicillin-resistant Staphylococcus aureus isolate SR3637 after 20 hrs by broth microdilution method; conditions: isolate SR3637, 20 h; method in brief: as §1
Enterococcus faecium [4] = experiment: Antibacterial activity against vancomycin-resistant Enterococcus faecium SR7917 after 20 hrs by broth microdilution method; conditions: SR7917, 20 h; method in brief: as §1
Enterococcus faecalis [5] = experiment: Antibacterial activity against vancomycin-resistant Enterococcus faecalis SR7914 after 20 hrs by broth microdilution method; conditions: SR7914, 20 h; method in brief: as §1
Enterococcus faecium [6] = experiment: Antibacterial activity against Enterococcus faecium ATCC 19434 after 20 hrs by broth microdilution method; conditions: ATCC 19434, 20 h; method in brief: as §1

CCCCCCCCCCCCCCC[C@H](NC(=O)[C@@H](N)CCCSC)C(=O)NCCCN[C@H](C(=O)O)[C@H](O[C@@H]1O[C@H](CN)[C@@H](O)[C@H]1O)[C@H]1O[C@@H](n2ccc(=O)[nH]c2=O)[C@H](O)[C@@H]1O
MIC (Staphylococcus aureus [1]): 8 µg/mL (≈ 8.71 µM)
MIC (Enterococcus faecalis [2]): 4 µg/mL (≈ 4.36 µM)
MIC (Staphylococcus aureus [3]): 8 µg/mL (≈ 8.71 µM)
MIC (Enterococcus faecium [4]): 8 µg/mL (≈ 8.71 µM)
MIC (Enterococcus faecalis [5]): 4 µg/mL (≈ 4.36 µM)

CCCCCCOc1ccc(-c2ccc([C@@H](NC(=O)[C@@H](NC(=O)N[C@H](C(=O)O)C(C)C)[C@@H]3CCNC(=N)N3)C(=O)NCCCN[C@H](C(=O)O)[C@H](O[C@@H]3O[C@H](CN)[C@@H](O)[C@H]3O)[C@H]3O[C@@H](n4ccc(=O)[nH]c4=O)[C@H](O)[C@@H]3O)cc2)cc1
MIC (Enterococcus faecium [6]): 4 µg/mL (≈ 3.6 µM)
MIC (Staphylococcus aureus [1]): 16 µg/mL (≈ 14.4 µM)
MIC (Enterococcus faecalis [2]): 16 µg/mL (≈ 14.4 µM)
MIC (Staphylococcus aureus [3]): 16 µg/mL (≈ 14.4 µM)
MIC (Enterococcus faecium [4]): 8 µg/mL (≈ 7.19 µM)
MIC (Enterococcus faecalis [5]): 16 µg/mL (≈ 14.4 µM)

CCCCCCCCCCCCCCC[C@H](NC(=O)[C@@H](N)[C@@H]1CCNC(=N)N1)C(=O)NCCCN[C@H](C(=O)O)[C@H](O[C@@H]1O[C@H](CN)[C@@H](O)[C@H]1O)[C@H]1O[C@@H](n2ccc(=O)[nH]c2=O)[C@H](O)[C@@H]1O
MIC (Staphylococcus aureus [1]): 8 µg/mL (≈ 8.63 µM)
MIC (Enterococcus faecalis [2]): 4 µg/mL (≈ 4.31 µM)
MIC (Staphylococcus aureus [3]): 8 µg/mL (≈ 8.63 µM)
MIC (Enterococcus faecium [4]): 8 µg/mL (≈ 8.63 µM)
MIC (Enterococcus faecalis [5]): 4 µg/mL (≈ 4.31 µM)

CCCCCCCCCCCCCCC[C@H](NC(=O)[C@H](CCCN)NC(=O)N[C@H](C(=O)O)C(C)C)C(=O)NCCCN[C@H](C(=O)O)[C@H](O[C@@H]1O[C@H](CN)[C@@H](O)[C@H]1O)[C@H]1O[C@@H](n2ccc(=O)[nH]c2=O)[C@H](O)[C@@H]1O
MIC (Staphylococcus aureus [1]): 4 µg/mL (≈ 3.88 µM)
MIC (Enterococcus faecalis [2]): 8 µg/mL (≈ 7.77 µM)
MIC (Staphylococcus aureus [3]): 2 µg/mL (≈ 1.94 µM)
MIC (Enterococcus faecium [4]): 4 µg/mL (≈ 3.88 µM)
MIC (Enterococcus faecalis [5]): 8 µg/mL (≈ 7.77 µM)

CCCCCCCCCCCCCCC[C@@H](NC(=O)[C@@H](N)[C@@H]1CCNC(=N)N1)C(=O)NCCCN[C@H](C(=O)O)[C@H](O[C@@H]1O[C@H](CN)[C@@H](O)[C@H]1O)[C@H]1O[C@@H](n2ccc(=O)[nH]c2=O)[C@H](O)[C@@H]1O
MIC (Staphylococcus aureus [1]): 8 µg/mL (≈ 8.63 µM)
MIC (Enterococcus faecalis [2]): 4 µg/mL (≈ 4.31 µM)
MIC (Staphylococcus aureus [3]): 8 µg/mL (≈ 8.63 µM)
MIC (Enterococcus faecium [4]): 8 µg/mL (≈ 8.63 µM)
MIC (Enterococcus faecalis [5]): 8 µg/mL (≈ 8.63 µM)

CCCCCCCCCCCCCCC[C@H](NC(=O)[C@@H](N)CCCNC(=N)N)C(=O)NCCCN[C@H](C(=O)O)[C@H](O[C@@H]1O[C@H](CN)[C@@H](O)[C@H]1O)[C@H]1O[C@@H](n2ccc(=O)[nH]c2=O)[C@H](O)[C@@H]1O
MIC (Staphylococcus aureus [1]): 4 µg/mL (≈ 4.31 µM)
MIC (Enterococcus faecalis [2]): 4 µg/mL (≈ 4.31 µM)
MIC (Staphylococcus aureus [3]): 4 µg/mL (≈ 4.31 µM)
MIC (Enterococcus faecium [4]): 4 µg/mL (≈ 4.31 µM)
MIC (Enterococcus faecalis [5]): 4 µg/mL (≈ 4.31 µM)

CCCCCCCCCCCCCCC[C@@H](NC(=O)[C@@H](NC(=O)OCc1ccccc1)[C@@H]1CCNC(=N)N1)C(=O)NCCCN[C@H](C(=O)O)[C@H](O[C@@H]1O[C@H](CN)[C@@H](O)[C@H]1O)[C@H]1O[C@@H](n2ccc(=O)[nH]c2=O)[C@H](O)[C@@H]1O
MIC (Staphylococcus aureus [1]): 8 µg/mL (≈ 7.54 µM)
MIC (Enterococcus faecalis [2]): 4 µg/mL (≈ 3.77 µM)
MIC (Staphylococcus aureus [3]): 8 µg/mL (≈ 7.54 µM)
MIC (Enterococcus faecium [4]): 4 µg/mL (≈ 3.77 µM)
MIC (Enterococcus faecalis [5]): 4 µg/mL (≈ 3.77 µM)

CCCCCCCCCCCCCCC[C@H](NC(=O)[C@@H](N)CCCN)C(=O)NCCCN[C@H](C(=O)O)[C@H](O[C@@H]1O[C@H](CN)[C@@H](O)[C@H]1O)[C@H]1O[C@@H](n2ccc(=O)[nH]c2=O)[C@H](O)[C@@H]1O
MIC (Staphylococcus aureus [1]): 4 µg/mL (≈ 4.51 µM)
MIC (Enterococcus faecalis [2]): 4 µg/mL (≈ 4.51 µM)
MIC (Staphylococcus aureus [3]): 4 µg/mL (≈ 4.51 µM)
MIC (Enterococcus faecium [4]): 8 µg/mL (≈ 9.02 µM)
MIC (Enterococcus faecalis [5]): 4 µg/mL (≈ 4.51 µM)

CN[C@H](CC(C)C)C(=O)N[C@H]1C(=O)N[C@@H](CC(N)=O)C(=O)N[C@H]2C(=O)N[C@H]3C(=O)N[C@H](C(=O)N[C@H](C(=O)O)c4cc(O)cc(O)c4-c4cc3ccc4O)[C@H](O)c3ccc(c(Cl)c3)Oc3cc2cc(c3O[C@@H]2O[C@H](CO)[C@@H](O)[C@H](O)[C@H]2O[C@H]2C[C@](C)(N)[C@H](O)[C@H](C)O2)Oc2ccc(cc2Cl)[C@H]1O [VANCOMYCIN]
MIC (Enterococcus faecalis [2]): 1 µg/mL (≈ 0.69 µM)
MIC (Enterococcus faecium [4]): > 64 µg/mL
MIC (Enterococcus faecalis [5]): > 64 µg/mL
